Here are results for one compound from ChEMBL document CHEMBL4422637, “Identification of dual role of piperazine-linked phenyl cyclopropyl methanone as positive allosteric modulator of 5-HT2C and negative allosteric modulator of 5-HT2B receptors” (Eur J Med Chem, 2019).

The target of data set [1] is T1, 5-hydroxytryptamine receptor 2C (Homo sapiens, UniProt P28335).
T1 sequence (P28335 whole entry): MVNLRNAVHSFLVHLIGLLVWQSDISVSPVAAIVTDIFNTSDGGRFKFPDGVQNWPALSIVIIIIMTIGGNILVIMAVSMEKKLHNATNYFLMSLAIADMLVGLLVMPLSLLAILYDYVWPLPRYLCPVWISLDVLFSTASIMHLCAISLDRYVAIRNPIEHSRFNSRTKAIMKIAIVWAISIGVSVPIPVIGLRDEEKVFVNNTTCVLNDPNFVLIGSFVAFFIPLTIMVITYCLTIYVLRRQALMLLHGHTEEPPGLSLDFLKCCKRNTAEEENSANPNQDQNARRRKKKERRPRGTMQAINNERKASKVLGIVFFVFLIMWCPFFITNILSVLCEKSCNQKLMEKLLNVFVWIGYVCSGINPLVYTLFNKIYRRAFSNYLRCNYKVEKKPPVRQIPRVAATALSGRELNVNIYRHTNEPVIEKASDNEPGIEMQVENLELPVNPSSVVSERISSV
Kind of data set: Positive allosteric modulation of 5HT2C receptor (unknown origin) expressed in HEK293 cells co-expressing NFAT-RE assessed as increase in serotonin-induced reponse after 6 to 12 hrs by Bright-Glo luciferase reporter gene assay. Type of data set: cell-based. The procedure, abridged:
(§1)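 Transiently co-transfected HEK293T cells expressing 5-HT2A, 5-HT2B or 5-HT2C with NFAT-RE luciferase, 50,000 cells/well. Test compound added first at 10 µM, 1 µM or 100 nM, in triplicate. A 5-HT concentration-response (10 µM to 0.01 nM) followed, then 6-12 h incubation. Bright-Glo luminescence was fitted by non-linear regression, with Emax normalized to 5-HT alone (100%). n=3-4.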
Background: In a reporter assay the amount or activity of a reporter protein is the signal.

For data set [2], the target named is T2, 5-hydroxytryptamine receptor 2C (Homo sapiens) (UniProt P28335).
T2 sequence (whole entry): T1 sequence (P28335 whole entry)
The data set can be described thus: Positive allosteric modulation of 5HT2C receptor (unknown origin) expressed in HEK293 cells co-expressing NFAT-RE assessed as increase in serotonin-induced reponse at 10 uM after 6 to 12 hrs by Bright-Glo luciferase reporter gene assay relative to serotonin. In kind it is cell-based. The procedure, abridged: as §1

The target in data set [3] is T2, 5-hydroxytryptamine receptor 2C (Homo sapiens). The data set can be described thus: Positive allosteric modulation of 5HT2C receptor (unknown origin) expressed in HEK293 cells co-expressing NFAT-RE assessed as increase in serotonin-induced reponse at 100 nM after 6 to 12 hrs by Bright-Glo luciferase reporter gene assay relative to serotonin. Type of data set: cell-based. The method in brief:
as §1

Data set [4] has the same target. The data set can be described thus: Agonist activity at 5HT2C receptor (unknown origin) expressed in HEK293 cells co-expressing NFAT-RE after 6 to 12 hrs by Bright-Glo luciferase reporter gene assay. In kind it is cell-based. The method in brief: (§2)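 HEK293T cells transiently co-transfected (PEI) with 0.1 µg/well receptor plasmid (5-HT2A, 5-HT2B or 5-HT2C) plus 0.1 µg/well NFAT-RE luciferase reporter, plated 50,000 cells/well 24 h before treatment. Compounds tested in triplicate from 10 µM down to 0.01 nM in HBSS/20 mM HEPES pH 7.4, incubated 6-12 h. Luminescence read within 5 min of Bright-Glo (1 mg/ml final). RLU fitted by non-linear regression; 5-HT Emax set to 100%.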

For the next data set, the target named is 5HT2A receptor (Homo sapiens, UniProt P28223). The data set can be described thus: Positive allosteric modulation of 5HT2A receptor (unknown origin) expressed in HEK293 cells co-expressing NFAT-RE assessed as increase in serotonin-induced reponse at 1 uM after 6 to 12 hrs by Bright-Glo luciferase reporter gene assay relative to serotonin. In kind it is cell-based. The note with it: HEK293 cells expressing 5HT2A receptor and NFAT-RE reporter. The procedure, abridged: as §1

Data set [5] relates to Rattus norvegicus. The data set can be described thus: Induction of anorexia in Sprague-Dawley rat assessed as suppression of food intake at 2 pmol, icv measured after 24 hrs. In kind it is functional, organism-based. The method in brief: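 Adult SD rats (150-200 g) on a 12 h light/dark cycle at 22 °C, with a cannula in the right ventricle (AP -0.9, ML -1.5, DV -3.5). Rats were food-deprived for 4 h with water available. Compound given i.c.v. at 2 pmol/rat in 2 µL, vehicle aCSF; lorcaserin 2 pmol as positive control. Weighed pellets were supplied 10 min later. Remaining food including spillage was weighed at 3, 6 and 24 h; n=4.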

Data set [6] has as its target T3, 5-hydroxytryptamine receptor 2A (Homo sapiens, UniProt P28223). Kind of data set: Agonist activity at 5HT2A receptor (unknown origin) expressed in HEK293 cells co-expressing NFAT-RE after 6 to 12 hrs by Bright-Glo luciferase reporter gene assay. Type of data set: cell-based. The method in brief:
as §2

In data set [7] the target is T2, 5-hydroxytryptamine receptor 2C (Homo sapiens). Kind of data set: Agonist activity at 5HT2C receptor (unknown origin) expressed in HEK293 cells co-expressing NFAT-RE at 10 uM after 6 to 12 hrs by Bright-Glo luciferase reporter gene assay relative to control. Type of data set: cell-based. The method in brief:
(§3)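 Primary screen at 5-HT2C in transiently co-transfected HEK293T (receptor plus NFAT-RE luciferase plasmids, 50,000 cells/well). Compounds tested in triplicate at a final 10 µM in HEPES-buffered HBSS pH 7.4 and incubated 6-12 h. Luminescence read within 5 min of Bright-Glo (1 mg/ml final). Signal normalized to the 5-HT maximal response.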

Another data set has as its target 5HT2B receptor (Homo sapiens, UniProt P41595). The data set can be described thus: Positive allosteric modulation of 5HT2B receptor (unknown origin) expressed in HEK293 cells co-expressing NFAT-RE assessed as increase in serotonin-induced reponse at 1 uM after 6 to 12 hrs by Bright-Glo luciferase reporter gene assay relative to serotonin. Type of data set: cell-based. The note with it: HEK293 cells expressing 5HT2B receptor and NFAT-RE reporter. The procedure, abridged: as §1

The target in data set [8] is T3, 5-hydroxytryptamine receptor 2A. The data set can be described thus: Positive allosteric modulation of 5HT2A receptor (unknown origin) expressed in HEK293 cells co-expressing NFAT-RE assessed as increase in serotonin-induced reponse after 6 to 12 hrs by Bright-Glo luciferase reporter gene assay. Type of data set: cell-based. The procedure, abridged: as §1
The target in data set [9] is T2, 5-hydroxytryptamine receptor 2C (Homo sapiens). Kind of data set: Positive allosteric modulation of 5HT2C receptor (unknown origin) expressed in HEK293 cells co-expressing NFAT-RE assessed as increase in serotonin-induced intracellular calcium flux at 1 uM preincubated for 15 mins followed by serotonin stimulation and measured for 120 secs by Fluo-4NW dye based fluorescence assay relative to serotonin. Type of data set: functional, cell-based. The method in brief:
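5-HT2C-transfected HEK293T cells, 50,000 cells/well, loaded with Fluo-4NW calcium dye. Compound (1 µM) preincubated 15 min. 5-HT then added at 35 µl/min and fluorescence (ex 494/em 516 nm) recorded for 120 s. Fold change was calculated against baseline from the first 5 s before ligand addition. Emax normalized to 5-HT alone.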
(In general: A change in cytosolic calcium serves as a functional read-out for many receptors and channels.)

Data set [10] has the same target. Kind of data set: Agonist activity at 5HT2C receptor (unknown origin) expressed in HEK293 cells co-expressing NFAT-RE at 10 uM after 6 to 12 hrs by Bright-Glo luciferase reporter gene assay. Type of data set: cell-based. The procedure, abridged:
as §3

Data set [11] concerns Rattus norvegicus. Kind of data set: Induction of anorexia in Sprague-Dawley rat assessed as suppression of food intake at 2 pmol, icv measured after 3 to 6 hrs. In kind it is functional, organism-based. The method in brief:
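Adult SD rats (150-200 g) on a 12 h light/dark cycle at 22 °C, cannulated in the right ventricle. Rats were fasted 4 h with free access to water, then dosed i.c.v. with 2 pmol/rat (2 µL) in aCSF vehicle; lorcaserin 2 pmol/rat served as positive control. Weighed pellets were given 10 min later, and remaining food plus spillage was weighed at 3, 6 and 24 h; n=4.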

The target in data set [12] is T2, 5-hydroxytryptamine receptor 2C (Homo sapiens). Kind of data set: Positive allosteric modulation of 5HT2C receptor (unknown origin) expressed in HEK293 cells co-expressing NFAT-RE assessed as increase in serotonin-induced reponse at 1 uM after 6 to 12 hrs by Bright-Glo luciferase reporter gene assay relative to serotonin. In kind it is cell-based. The method in brief: as §1

In data set [13] the target is T4, 5-hydroxytryptamine receptor 2B (Homo sapiens, UniProt P41595). The data set can be described thus: Negative allosteric modulation of 5HT2B receptor (unknown origin) expressed in HEK293 cells co-expressing NFAT-RE assessed as reduction in serotonin-induced reponse after 6 to 12 hrs by Bright-Glo luciferase reporter gene assay. Type of data set: cell-based. The method in brief:
as §1

Data set [14] has as its target T4, 5-hydroxytryptamine receptor 2B. The data set can be described thus: Positive allosteric modulation of 5HT2B receptor (unknown origin) expressed in HEK293 cells co-expressing NFAT-RE assessed as increase in serotonin-induced reponse after 6 to 12 hrs by Bright-Glo luciferase reporter gene assay. Type of data set: cell-based. The procedure, abridged: as §1
For data set [15] the target is unchanged. Kind of data set: Agonist activity at 5HT2B receptor (unknown origin) expressed in HEK293 cells co-expressing NFAT-RE after 6 to 12 hrs by Bright-Glo luciferase reporter gene assay. Type of data set: cell-based. The method in brief:
as §2

The structures appear in SMILES notation. Calls of active or inactive are those of the source. The calls are words filed in the database; no cut-off is given here.

What is called EC50 is the concentration at which the effect is half-maximal. Broadly, the Emax is the greatest response seen or fitted, relative to the assay's reference.

T4 sequence (P41595 whole entry): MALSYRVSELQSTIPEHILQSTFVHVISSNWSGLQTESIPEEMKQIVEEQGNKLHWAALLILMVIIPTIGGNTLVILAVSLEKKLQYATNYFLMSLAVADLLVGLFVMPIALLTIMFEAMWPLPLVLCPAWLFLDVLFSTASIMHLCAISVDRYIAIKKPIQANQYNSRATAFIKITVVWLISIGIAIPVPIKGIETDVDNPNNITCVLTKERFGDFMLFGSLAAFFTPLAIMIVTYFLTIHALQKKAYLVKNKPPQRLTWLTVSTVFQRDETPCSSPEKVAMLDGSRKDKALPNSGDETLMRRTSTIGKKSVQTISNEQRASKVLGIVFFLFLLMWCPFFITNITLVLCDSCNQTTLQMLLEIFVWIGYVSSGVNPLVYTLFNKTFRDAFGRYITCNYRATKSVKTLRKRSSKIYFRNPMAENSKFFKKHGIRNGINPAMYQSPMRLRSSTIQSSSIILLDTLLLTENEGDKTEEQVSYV
T3 sequence (P28223 whole entry): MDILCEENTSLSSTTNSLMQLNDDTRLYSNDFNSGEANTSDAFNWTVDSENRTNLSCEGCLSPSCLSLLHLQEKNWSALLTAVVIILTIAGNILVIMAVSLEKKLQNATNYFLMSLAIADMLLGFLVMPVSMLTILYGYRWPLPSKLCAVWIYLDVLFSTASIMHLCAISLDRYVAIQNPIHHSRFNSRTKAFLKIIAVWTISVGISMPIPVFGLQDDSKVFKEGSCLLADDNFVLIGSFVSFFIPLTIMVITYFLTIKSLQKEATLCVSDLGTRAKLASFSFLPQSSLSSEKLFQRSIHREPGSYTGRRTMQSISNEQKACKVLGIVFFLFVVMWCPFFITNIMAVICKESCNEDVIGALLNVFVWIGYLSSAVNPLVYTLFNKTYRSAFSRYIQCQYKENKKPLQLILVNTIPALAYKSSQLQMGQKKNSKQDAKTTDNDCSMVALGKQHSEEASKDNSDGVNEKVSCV
5HT2B receptor, sequence (P41595 whole entry): as the sequence (P41595 whole entry) above
5HT2A receptor, sequence (P28223 whole entry): as the sequence (P28223 whole entry) above

For the compound `O=C(c1ccc(N2CCN(Cc3ccccc3)CC2)cc1)C1CC1`, the EC50 in data set [1] was 5.01 nM; in [8] it was 38 nM; in data set [14] it was 11.7 nM. Further, the Emax was 149% in data set [2], 124% in data set [9] and 139 to 146% in data set [12]. Besides, the outcome (in [3]; in the data set on Rattus norvegicus [11]) was Active. The outcome (in data set [4]; in the data set with Rattus norvegicus [5]; in [10]) was inactive. Also, the Emax at 1 µM on 5HT2A receptor was 99%; on 5HT2B receptor, 118%. Moreover, the Activity result is listed as “Not Active” in data set [6], “Dose-dependent effect” in data set [13] and “Not Active” in data set [15]. In data set [7], this compound returned a fold change (FC) of 2.
